Results taken from ChEMBL document CHEMBL1150277, “Benzofuran-based hybrid compounds for the inhibition of cholinesterase activity, beta amyloid aggregation, and abeta neurotoxicity” (J Med Chem, 2008).

What was measured:
SH-SY5Y [1] = experiment: Neuroprotective effect against Amyloid beta 25-35-induced neurotoxicity in human SH-SY5Y cells assessed as neuronal viability at 10 to 30 uM after 3 hrs by MTT assay; type: functional
In short: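 SH-SY5Y cells were exposed 3 h to 10 µM Aβ25-35 peptide, with or without varied compound concentrations. Viability was measured by MTT and expressed as percentage of control cells, as mean ± SD of three independent experiments. Comparison was against the untreated sample by ANOVA with Dunnett post hoc test.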

[2] = Inhibition of Amyloid beta 25-35 fibril formation
In short: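 In vitro assay of Aβ25-35 fibril formation read by UV-vis measurements, with electron microscopy also used. IC50 is the inhibitor concentration that lowers fibril formation to 50% of the untreated control value.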

[3] = Lipophilicity, log P of the compound; type: physicochemical; settings: octanol/water
SH-SY5Y [4] = experiment: Neuroprotective effect against Amyloid beta 25-35-induced neurotoxicity in human SH-SY5Y cells assessed as neuronal viability after 3 hrs by MTT assay; type: functional, cell-based
In short: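 Human neuronal-like SH-SY5Y cells were incubated 3 h with 10 µM Aβ25-35 peptide, with or without compound at 1-30 µM. Viability was read by colorimetric MTT assay. IC50 is the concentration giving 50% inhibition of peptide toxicity, as mean ± SD of at least two independent experiments.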

Acetylcholinesterase = Acetylcholinesterase (Homo sapiens, UniProt P22303); experiment: Inhibition of human recombinant AchE after 20 mins by Ellman's method
Chain of Acetylcholinesterase (P22303 whole entry): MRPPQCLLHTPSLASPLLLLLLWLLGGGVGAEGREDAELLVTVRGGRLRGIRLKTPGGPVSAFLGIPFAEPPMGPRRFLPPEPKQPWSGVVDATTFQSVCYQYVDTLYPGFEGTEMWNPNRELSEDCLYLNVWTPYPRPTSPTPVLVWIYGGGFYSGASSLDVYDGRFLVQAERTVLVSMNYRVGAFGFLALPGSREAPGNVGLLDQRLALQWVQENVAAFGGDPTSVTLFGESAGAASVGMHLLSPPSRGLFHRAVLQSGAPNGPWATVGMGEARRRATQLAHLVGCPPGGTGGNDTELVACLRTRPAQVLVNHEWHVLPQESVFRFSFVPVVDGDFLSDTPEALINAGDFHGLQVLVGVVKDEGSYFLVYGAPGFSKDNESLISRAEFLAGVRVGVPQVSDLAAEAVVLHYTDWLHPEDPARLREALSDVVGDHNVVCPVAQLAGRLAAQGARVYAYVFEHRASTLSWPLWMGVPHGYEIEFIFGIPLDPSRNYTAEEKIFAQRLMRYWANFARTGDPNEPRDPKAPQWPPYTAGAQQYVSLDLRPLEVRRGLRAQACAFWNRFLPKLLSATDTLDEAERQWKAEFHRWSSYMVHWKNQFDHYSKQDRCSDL

Cholinesterase = Cholinesterase (Homo sapiens, UniProt P06276); experiment: Inhibition of human serum BuchE after 20 mins by Ellman's method
Chain of Cholinesterase (P06276 whole entry): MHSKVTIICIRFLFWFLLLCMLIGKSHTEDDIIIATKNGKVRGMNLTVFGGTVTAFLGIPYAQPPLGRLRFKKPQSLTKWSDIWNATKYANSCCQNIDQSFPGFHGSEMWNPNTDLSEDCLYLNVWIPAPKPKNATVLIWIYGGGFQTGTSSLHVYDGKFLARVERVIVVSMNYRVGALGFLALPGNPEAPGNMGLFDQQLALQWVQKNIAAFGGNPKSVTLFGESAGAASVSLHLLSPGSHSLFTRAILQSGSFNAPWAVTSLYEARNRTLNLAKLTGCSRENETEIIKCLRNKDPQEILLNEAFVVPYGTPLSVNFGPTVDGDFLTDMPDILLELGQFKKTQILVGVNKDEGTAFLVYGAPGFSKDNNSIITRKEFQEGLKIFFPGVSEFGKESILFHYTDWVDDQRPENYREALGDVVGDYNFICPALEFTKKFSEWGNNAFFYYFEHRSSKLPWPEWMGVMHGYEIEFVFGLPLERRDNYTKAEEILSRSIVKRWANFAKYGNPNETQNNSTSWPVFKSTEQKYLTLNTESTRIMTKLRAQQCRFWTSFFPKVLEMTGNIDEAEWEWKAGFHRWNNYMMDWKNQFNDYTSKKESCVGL

Row | SMILES | Activity (SH-SY5Y [1]) | IC50 [2] | logP [3] | IC50 (SH-SY5Y [4]) | IC50 (Acetylcholinesterase) | IC50 (Cholinesterase)
1 | CN(CCCCCCCOc1ccc(-c2oc3ccccc3c2C(=O)c2ccccc2)cc1)Cc1ccccc1 | 63% | 12.5 µM | 8 | 5.6 µM | 40.7 µM | 38.1 µM
2 | COc1cccc(C(=O)c2c(-c3ccc(OCCCCCCCN(C)Cc4ccccc4)cc3)oc3ccccc23)c1 | – | – | – | – | 127 µM | 21.7 µM
3 | Cc1cccc(C(=O)c2c(-c3ccc(OCCCCCCCN(C)Cc4ccccc4)cc3)oc3ccccc23)c1 | – | – | – | – | 127 µM | 40.9 µM
4 | CC(=O)c1c(-c2ccc(OCCCCCCCN(C)Cc3ccccc3)cc2)oc2ccccc12 | – | – | – | – | 17.4 µM | 1.83 µM
5 | COc1ccc(C(=O)c2c(-c3ccc(OCCCCCCCN(C)Cc4ccccc4)cc3)oc3ccccc23)cc1OC | – | – | – | – | 177 µM | 74.1 µM
6 | Cc1ccc(C(=O)c2c(-c3ccc(OCCCCCCCN(C)Cc4ccccc4)cc3)oc3ccccc23)cc1 | – | 13 µM | – | – | 10.5 µM | 1.82 µM
7 | COc1cc(/C=C/C(=O)CC(=O)/C=C/c2ccc(O)c(OC)c2)ccc1O [CURCUMIN] | – | 10 µM | – | – | – | –
8 | CN(CCCCCCCOc1ccc(-c2cc3ccccc3o2)cc1)Cc1ccccc1 | – | 7 µM | 6.8 | – | 32.6 µM | 0.28 µM
9 | COc1ccc(C(=O)c2c(-c3ccc(OCCCCCCCN(C)Cc4ccccc4)cc3)oc3ccccc23)cc1 | – | – | – | – | 281 µM | 89.1 µM
